Data on 30 compounds can be found in ChEMBL document CHEMBL2375351, “Degradation of MAC13243 and studies of the interaction of resulting thiourea compounds with the lipoprotein targeting chaperone LolA” (Bioorg Med Chem Lett, 2013).

Structures are written as SMILES. ≈ marks a conversion by molar mass, not a printed value. Calls of active or inactive are those of the source.

By MIC is commonly meant the smallest concentration in the dilution series that meets the test's criterion for growth inhibition. The term Kd denotes the constant that tells how readily two partners part at equilibrium. Usually half-life stands for how long it takes for the measured level to halve. Low values mean fast loss, high ones slow loss.

The test system of one series is Pseudomonas aeruginosa. Put plainly: Antibacterial activity against Pseudomonas aeruginosa PAO1 assessed as growth inhibition after 16 hrs. In kind it is functional. Particulars: PAO1, 16 h. In outline:
(§1)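 Broth microdilution in liquid LB with B. subtilis 168 or P. aeruginosa PAO1. Overnight cultures were diluted 1:100, grown to OD600 0.4, then diluted 1:100,000 into serially diluted compound (1–256 µg/mL). Plates were incubated 16 h at 37 °C, static, except B. subtilis, which was shaken at 250 rpm. MIC is the lowest concentration giving OD600 below 0.05.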

The test system of another series is Bacillus subtilis. Put plainly: Antibacterial activity against Bacillus subtilis 168 assessed as growth inhibition after 16 hrs. In kind it is functional. Particulars: subsp. subtilis str. 168, 16 h. In outline:
as §1

In series [1] the test system is Escherichia coli. Put plainly: Antibacterial activity against Escherichia coli MG1655 overexpressing lolA assessed as growth inhibition after 16 hrs. In kind it is functional. Particulars: MG1655, 16 h.
In series [2] the test system is Escherichia coli. Put plainly: Antibacterial activity against Escherichia coli EB2120 conditional lolA strain with lolA deletion and complementing copy placed at araBAD locus at 1 to 256 ug/mL after 18 hrs in presence of 0.00002 to 0.2% of arabinose. The series is classed as functional, organism-based. The procedure, abridged: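 Conditional lolA strain EB2120 (chromosomal lolA deleted, complementing copy at araBAD under arabinose control), grown to OD600 ~0.4–0.5. […] Fold sensitization is the MIC under LolA depletion relative to the fully complemented 0.2% arabinose condition.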

Series [3] in a line: Binding affinity to Escherichia coli LolA.
The test system of series [4] is Escherichia coli. Put plainly: Binding affinity to LolA in Escherichia coli EB68 assessed as change in cell shape from rod to sphere at 10 ug/mL measured every 1 hr for 4 hrs by phase contrast microscopic analysis. The procedure, abridged:
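E. coli EB68 (MG1655) was subcultured 1:100 into LB and grown to OD600 ~0.5, then washed once in fresh medium. Cells were resuspended in LB with compound at 10 µg/mL, placed on poly-lysine-treated slides and examined by phase contrast light microscopy at 1 h intervals for rod-to-sphere shape change.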

The test system of series [5] is Escherichia coli. Kind of series: Potency index, ratio of MIC for Escherichia coli EB2120 conditional lolA strain with lolA deletion and complementing copy placed at araBAD locus in presence of 0.2% arabinose to MIC in presence of 0.00002% of arabinose. The series is classed as functional.
For series [6], the system named is Escherichia coli. Kind of series: Potency index, ratio of MIC for Escherichia coli AG1 overexpressing lolA to MIC for lolA-deficient Escherichia coli AG1. The series is classed as functional.
The nature of series [7]: Half life of the compound in DMSO at 250 uM measured up to 48 hrs by reverse phase HPLC analysis. The series is classed as physicochemical. In outline: (§2)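 Compound at 250 µM final was incubated in DMSO, H2O, 50 mM acetate buffer (pH 4) or 50 mM citrate buffer (pH 11). Samples were analysed over time by reverse phase C18 HPLC using a 10 min gradient of 0.1% TFA water to acetonitrile, with detection at 270 nm. Parent peak areas were plotted against time and fit to exponential decay.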

Series [8] is described as follows: Half life of the compound in citrate buffer at pH 11 at 250 uM measured up to 48 hrs by reverse phase HPLC analysis. The series is classed as physicochemical. In outline:
as §2

Series [9] is described as follows: Half life of the compound in water at 250 uM measured up to 48 hrs by reverse phase HPLC analysis. In kind it is physicochemical. In outline: as §2
Series [10] can be described thus: Half life of the compound in acetate buffer at pH 4 at 250 uM measured up to 48 hrs by reverse phase HPLC analysis. In kind it is physicochemical. The procedure, abridged: as §2
Series [11] has as its system Escherichia coli. Kind of series: Potency index, ratio of MAC13243 MIC to compound MIC for Escherichia coli MG1655 overexpressing lolA. In kind it is functional.
A short description of series [12]: Binding affinity to recombinant Escherichia coli LolA by STDD NMR spectra analysis.

`N=C(N)CCc1ccc(Cl)cc1`: the MIC is 128 µg/mL (≈ 701 µM) with Pseudomonas aeruginosa, more than 256 µg/mL with Bacillus subtilis and more than 256 µg/mL with Escherichia coli [1].

Turning to `CCn1cc(C(=O)O)c(=O)c2cc(F)c(N3CCNCC3)cc21`, in the series on Escherichia coli [2], the result was inactive.

As for `N=C(N)SCc1ccc(Cl)cc1Cl`, the MIC is 32 µg/mL (≈ 136 µM) in the series with Pseudomonas aeruginosa, more than 256 µg/mL in the series on Bacillus subtilis and 1 µg/mL (≈ 4.25 µM) with Escherichia coli [1].

On to `COc1ccc(CCN2CN=C(SCc3ccc(Cl)cc3)NC2)cc1OC`, for which, in [3], the Kd came to 8 µM. Moreover, the MIC in the series with Pseudomonas aeruginosa is 32 µg/mL (≈ 78.8 µM); with Bacillus subtilis, 256 µg/mL (≈ 631 µM); with Escherichia coli [1] it was 8 µg/mL (≈ 19.7 µM). Also, in the series on Escherichia coli [4], the outcome was Active. For the same compound, the Ratio came to 32 in the series on Escherichia coli [5] and 16 in the series with Escherichia coli [6]. The half-life at 250 µM is 257 h in series [7], 59 h in series [8], 13 h in series [9] and 4 h in series [10].

Regarding `N=C(N)CSCc1ccc(Cl)cc1`, the MIC is 128 µg/mL (≈ 596 µM) in the series on Pseudomonas aeruginosa, more than 256 µg/mL in the series on Bacillus subtilis and more than 256 µg/mL with Escherichia coli [1].

As to `CN[C@@H]1[C@H](O)[C@H](NC)[C@H]2O[C@@]3(O)C(=O)C[C@@H](C)O[C@H]3O[C@@H]2[C@H]1O`, in the series with Escherichia coli [2], the outcome was inactive.

In the case of `N=C(N)NCc1ccc(Cl)cc1`, the values for the MIC with Pseudomonas aeruginosa, in the series on Bacillus subtilis and with Escherichia coli [1] were 128 µg/mL (≈ 697 µM), more than 256 µg/mL and 256 µg/mL (≈ 1390 µM), respectively.

As to `CN(C)[C@@H]1C(O)=C(C(N)=O)C(=O)[C@@]2(O)C(O)=C3C(=O)c4c(O)cccc4[C@@](C)(O)[C@H]3C[C@@H]12`, in the series with Escherichia coli [2], the outcome was inactive.

Regarding `N=C(N)SCc1ccc(I)cc1`, the figures for the minimum inhibitory concentration (MIC) with Pseudomonas aeruginosa, in the series on Bacillus subtilis and in the series with Escherichia coli [1] were 32 µg/mL (≈ 110 µM), more than 256 µg/mL and 16 µg/mL (≈ 54.8 µM), respectively.

Regarding `N=C(N)SCc1ccc([N+](=O)[O-])cc1`, the MIC in the series on Pseudomonas aeruginosa was 64 µg/mL (≈ 303 µM); in the series on Bacillus subtilis, more than 256 µg/mL; in the series with Escherichia coli [1] it was 32 µg/mL (≈ 151 µM).

Regarding `COc1cc(Cc2cnc(N)nc2N)cc(OC)c1OC`, in the series with Escherichia coli [2], the result was inactive.

`C/N=C(\NC)SCc1ccc(Cl)c(Cl)c1`: the MIC with Pseudomonas aeruginosa is 256 µg/mL (≈ 973 µM); in the series with Bacillus subtilis it was more than 256 µg/mL; with Escherichia coli [1] it was 256 µg/mL (≈ 973 µM).

For `N=C(N)SCc1ccc(F)cc1`, the MIC in the series on Pseudomonas aeruginosa is 16 µg/mL (≈ 86.8 µM); with Bacillus subtilis, more than 256 µg/mL; with Escherichia coli [1], 16 µg/mL (≈ 86.8 µM).

On to `N=C(N)SCc1ccc(Br)cc1`, for which the results for the MIC with Pseudomonas aeruginosa, with Bacillus subtilis and with Escherichia coli [1] were 16 µg/mL (≈ 65.3 µM), more than 256 µg/mL and 4 µg/mL (≈ 16.3 µM), respectively.

As to `N=C(N)SCc1ccccc1` [BENZYL CARBAMIMIDOTHIOATE], the MIC is 32 µg/mL (≈ 192 µM) in the series on Pseudomonas aeruginosa, more than 256 µg/mL in the series on Bacillus subtilis and 64 µg/mL (≈ 385 µM) in the series on Escherichia coli [1].

Take `CO[C@H]1/C=C/O[C@@]2(C)Oc3c(C)c(O)c4c(O)c(c(/C=N/N5CCN(C)CC5)c(O)c4c3C2=O)NC(=O)/C(C)=C\C=C\[C@H](C)[C@H](O)[C@@H](C)[C@@H](O)[C@@H](C)[C@H](OC(C)=O)[C@@H]1C`: the result in the series with Escherichia coli [2] was inactive.

Turning to `N=C(N)SCc1ccccc1Cl`, the MIC was 64 µg/mL (≈ 319 µM) in the series with Pseudomonas aeruginosa, more than 256 µg/mL in the series on Bacillus subtilis and 16 µg/mL (≈ 79.7 µM) with Escherichia coli [1].

In the case of `N=C(N)SCc1ccc(Cl)cc1`, the Ratio was determined as 4 in the series with Escherichia coli [11], 32 with Escherichia coli [5] and 16 in the series with Escherichia coli [6]. In addition, the MIC was 16 µg/mL (≈ 79.7 µM) with Pseudomonas aeruginosa, more than 256 µg/mL with Bacillus subtilis and 2 µg/mL (≈ 9.97 µM) in the series with Escherichia coli [1]. Moreover, the Kd in series [12] is 150 µM.

Take `N=C(N)SCc1ccc(Cl)c(Cl)c1`: the figures for the MIC in the series on Pseudomonas aeruginosa, in the series with Bacillus subtilis and in the series on Escherichia coli [1] were 16 µg/mL (≈ 68 µM), more than 256 µg/mL and 2 µg/mL (≈ 8.51 µM), respectively. The Kd in series [12] was determined as 200 µM. Besides, the outcome in the series with Escherichia coli [4] was Active. For the same compound, the Ratio worked out at 32 in the series with Escherichia coli [5] and 16 in the series with Escherichia coli [6].

With `N=C(N)SCc1cccc(Cl)c1`, the MIC with Pseudomonas aeruginosa is more than 256 µg/mL; in the series with Bacillus subtilis it was more than 256 µg/mL; in the series with Escherichia coli [1] it was 64 µg/mL (≈ 319 µM).

For `N=C(N)SCCc1ccc(Cl)cc1`, the MIC with Pseudomonas aeruginosa is 128 µg/mL (≈ 596 µM); in the series on Bacillus subtilis it was more than 256 µg/mL; in the series on Escherichia coli [1], more than 256 µg/mL.

As for `N=C(N)SCCCc1ccc(Cl)cc1`, the MIC in the series on Pseudomonas aeruginosa is 128 µg/mL (≈ 560 µM); in the series on Bacillus subtilis it was more than 256 µg/mL; with Escherichia coli [1] it was more than 256 µg/mL.

As for `Oc1cc(Cl)ccc1Oc1ccc(Cl)cc1Cl`, in the series with Escherichia coli [2], the outcome was inactive.

Consider `C[C@@H]1O[C@@H]1P(=O)(O)O` [FOSFOMYCIN], for which the Ratio in the series with Escherichia coli [5] is recorded as 16.

`COc1ccc(CCN)cc1OC`: the MIC in the series with Escherichia coli [1] was more than 256 µg/mL.

Regarding `N=C(N)Sc1ccc(Cl)cc1`, the MIC in the series with Pseudomonas aeruginosa was 64 µg/mL (≈ 343 µM); in the series with Bacillus subtilis, 4 µg/mL (≈ 21.4 µM); in the series on Escherichia coli [1] it was more than 256 µg/mL.

Turning to `COc1ccc(CSC(=N)N)cc1`, the results for the MIC in the series with Pseudomonas aeruginosa, in the series with Bacillus subtilis and with Escherichia coli [1] were 32 µg/mL (≈ 163 µM), more than 256 µg/mL and more than 256 µg/mL, respectively.

Regarding `N=C(N)c1ccc(Cl)cc1`, the values for the MIC with Pseudomonas aeruginosa, in the series on Bacillus subtilis and in the series with Escherichia coli [1] were 64 µg/mL (≈ 414 µM), 4 µg/mL (≈ 25.9 µM) and more than 256 µg/mL, respectively.

`N=C(N)OCc1ccc(Cl)cc1`: the MIC was 32 µg/mL (≈ 173 µM) with Pseudomonas aeruginosa, more than 256 µg/mL in the series with Bacillus subtilis and 32 µg/mL (≈ 173 µM) with Escherichia coli [1].

Turning to `CC1(C)S[C@@H]2[C@H](NC(=O)[C@H](N)c3ccccc3)C(=O)N2[C@H]1C(=O)O`, the outcome with Escherichia coli [2] was inactive.
